Bounds are passed on as bounds.

This is an account of results in publication PMC6844228 (International Journal of Nanomedicine, 2019).

The subject of series [1] is human breast adenocarcinoma MCF-7 cells. Nature of the series: Cell Counting Kit-8 cytotoxicity assay, MCF-7. The series is classed as cell-based. The note with it: MCF7, 48 h. A digest of the protocol: (§1)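 Cells were seeded at 5×10^3 per well in DMEM with 10% FBS, 100 μg/mL streptomycin and 100 IU/mL penicillin, then held 24 h at 37°C under 5% CO2. Medium was replaced with test compound at CA4-equivalent concentrations of 0.0025, 0.025, 0.25, 2.5, 25, 125 and 250 μM for 48 h. Then 10% CCK-8 was added for 1.5 h at 37°C and A450 read. Viability was calculated against control and blank wells, and IC50 derived.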

Series [2] concerns human hepatocellular liver carcinoma HepG2 cells. Nature of the series: Cell Counting Kit-8 cytotoxicity assay, HepG2. It counts as cell-based. The note with it: HepG2, 48 h. Put shortly: as §1
On the technique in general: Tetrazolium assays rely on reduction of a dye to a coloured formazan, in cell work by metabolically active cells.

The test system of another series is mouse sarcoma S180 cells. The experiment in a line: Cell Counting Kit-8 cytotoxicity assay, S180. The series is classed as cell-based. The note with it: S-180, 48 h. A digest of the protocol: as §1
Series [3] in a line: In vivo pharmacokinetics after tail vein injection. The note with it: 2 h following injection, SD rats. A digest of the protocol:
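Male rats (180–200 g) were fasted 12 h, then dosed into the tail vein at drug-equivalent 28 mg/kg of phosphate prodrug. Orbital-vein blood was taken at 2, 5, 10, 15, 20, 30 and 45 min and at 1, 1.5, 2, 4, 6 and 10 h, into heparinized vials. Plasma was separated (4,000 rpm, 10 min), stored at −20°C, and prodrug and released parent drug were quantified by HPLC. n=6, mean ± SD.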

A short description of series [4]: In vivo biodistribution in S180 tumor-bearing mice. The note with it: iv, drug-equivalent doses of 28 mg/kg CA4P, heart, kidney, liver, spleen, lung.

In the case of `COc1ccc(/C=C\c2cc(OC)c(OC)c(OC)c2)cc1O` [CA4, combretastatin A4], the IC50 in series [1] was 4 ± 2 nM; in series [2] it was 64 ± 6 nM; in the series on mouse sarcoma S180 cells it was below 1 nM.
Regarding `COc1ccc(/C=C\c2cc(OC)c(OC)c(OC)c2)cc1OP(=O)(O)O` [CA4P, combretastatin A4 phosphate], the IC50 is 50 ± 8 nM in series [1], 179 ± 53 nM in series [2] and below 1 nM in the series with mouse sarcoma S180 cells. For the same molecule, the “Detection of prodrug in plasma” value in series [3] is “could not be detected”. The “Tissue detection of prodrug” value in series [4] was “could be detected in the heart, liver, spleen, lung, kidney, and tumor”.

The IC50 is the midpoint of a concentration-inhibition curve. The low end stands for greater potency in that assay, the high end for weaker potency in that assay.
